Screens deposited in PubChem by several laboratories.
Most compounds without a hit are left out; they make up all but 4.1% or so of the library.
Cl transport mod: KCC2 (human) Cl- transport modulation; Q9H2X9; KCC2 cells, thallium flux FluoZin-2 fluorescence; B-score of Tl+ flux slope (higher = more flux/activation; lower = inhibition) at 10 µM; hit rate 2.2% among 190,000; AID 1456;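 active = thallium flux slope and its plate-corrected score both differing from the plate sample mean at a set confidence after two filtering rounds, in either direction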;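 note: slope of fluorescence scaled to starting intensity during 10 to 20 s after thallium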
KCNQ1 pot: potentiates or activates the human KCNQ1 potassium channel. P51787. CHO-K1 KCNQ1, thallium flux FluxOR fluorescence; active compounds read high. B-score at 10 µM. hit rate 0.35% among 310,000;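 active = fluorescence ratio B-score, a plate-corrected score, at least three library SD, with initial intensity B-score within 5 SD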
Target sequence (P51787 whole entry, looked up): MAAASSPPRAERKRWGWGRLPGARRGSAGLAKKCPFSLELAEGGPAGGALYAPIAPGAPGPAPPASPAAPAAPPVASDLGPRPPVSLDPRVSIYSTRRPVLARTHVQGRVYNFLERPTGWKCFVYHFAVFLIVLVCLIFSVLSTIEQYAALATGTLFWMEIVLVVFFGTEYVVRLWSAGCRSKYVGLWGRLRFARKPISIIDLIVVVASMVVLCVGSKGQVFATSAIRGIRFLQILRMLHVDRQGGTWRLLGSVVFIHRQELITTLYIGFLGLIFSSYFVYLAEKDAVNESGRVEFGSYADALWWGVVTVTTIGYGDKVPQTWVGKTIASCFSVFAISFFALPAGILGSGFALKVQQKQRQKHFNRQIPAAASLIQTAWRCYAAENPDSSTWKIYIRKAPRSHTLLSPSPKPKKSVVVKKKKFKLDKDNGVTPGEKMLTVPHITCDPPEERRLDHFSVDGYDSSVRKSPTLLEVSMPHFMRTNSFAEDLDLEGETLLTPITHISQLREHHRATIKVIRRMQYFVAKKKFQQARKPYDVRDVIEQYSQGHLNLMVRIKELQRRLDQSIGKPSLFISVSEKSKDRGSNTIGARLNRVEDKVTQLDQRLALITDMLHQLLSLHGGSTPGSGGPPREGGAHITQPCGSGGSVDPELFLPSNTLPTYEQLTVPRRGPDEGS
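Medium – assay buffer, equal DMSO in all wells · Material – CHO-K1 cell line with stable KCNQ1 potassium channel expression · Signal – kinetic FluxOR thallium fluorescence, 10-s 1-Hz baseline, 110-s post-stimulus read · Compound – single concentration per compound, DMSO matched to controls · Schedule – 37 °C overnight plating, 90-min dark dye load, 20-min compound pretreatment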
hERG rescue: hERG (human) protection from proarrhythmic block. Q12809. CHO-hERG, FluxOR thallium flux, dofetilide IC70 present. activation (rescue from dofetilide block), less the hit threshold, % at 10 µM. hit rate 0.51% among 310,000;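 active = activation above the mean of controls blocked by dofetilide plus 5 SD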;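 note: thallium influx through hERG after potassium depolarization seen as dye fluorescence rise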
KCNK9 inh: human KCNK9 channel inhibition. Q9NPC2. HEK293 KCNK9, FluxOR thallium flux fluorescence; active compounds read low. B-score at 10 µM. hit rate 1.2% among 310,000;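 active = ratio B-score over 3 SD below the library mean, with starting fluorescence within 5 SD of its mean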;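 note: negative B-score means less thallium flux so channel inhibition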
KCNK3 inh: human KCNK3 channel inhibition, primary screen. O14649. AID 602410. CHO-KCNK3 thallium flux, FluxOR fluorescence; active compounds read low. B-score at 10 µM. hit rate 0.84% among 340,000;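 active = B-score under library mean minus 4 SD, starting fluorescence ratio at most library mean plus 5 SD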;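 note: more negative B-score means stronger inhibition of thallium flux through KCNK3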
KCNQ1 inh: human KCNQ1 channel inhibition. B-score at 10 µM. AID 2642. hit rate 1.3% among 310,000. P51787. CHO-K1 KCNQ1, FluxOR thallium flux fluorescence; active compounds read high;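 active = compounds whose thallium flux B-score, printed positive for inhibition, exceeds three library SD while starting fluorescence stays within three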;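 note: channel opened by potassium depolarization with thallium stimulus after 20 min compound exposure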
An asterisk follows results filed as active; i = inactive; x = no result shown.

SMILES	Cl transport mod	KCNQ1 pot	hERG rescue	KCNK9 inh	KCNK3 inh	KCNQ1 inh
CC(NC(=S)NCCc1ccccc1)C(c1cccs1)N1CCN(Cc2ccccc2)CC1 (stereo not given)	-1.7	i	-12	i	i	6*
CCNC(=S)N/N=C1\CCCCc2ccccc21	6.6*	i	1	i	i	i
O=C(Nc1ccc(Cl)c(Cl)c1)c1ccccc1	x	x	x	x	i	x
COc1ccccc1Nc1nnc(SCC2CCCCO2)s1 (stereo not given)	-0.41	i	-12	i	i	i
O=C(CN(C(=O)Cn1nnc(-c2cccs2)n1)c1ccc2c(c1)OCCO2)NCc1ccccc1	-3.1	i	-14	i	i	i
C=C1/C(=C\C=C2/CCC[C@]3(C)[C@@H]([C@H](C)CCCC(C)(C)O)CC[C@@H]23)C[C@@H](O)C[C@@H]1O	0.53	i	-7	i	x	7*
N#CCC(=O)Nc1ccc(C(=O)OCC(=O)Nc2ccc3ccccc3c2)cc1	x	x	x	x	i	x
CCCS(=O)(=O)N1CCCC(C(=O)N2CCC(Cc3ccccc3)CC2)C1 (stereo not given)	-0.84	i	-3	i	i	i
CCCCOC(=S)NC(=O)c1sc2ccccc2c1Cl	47*	53*	31*	i	i	i
COc1cccc(CN(CC(=O)NC2CCCC2)C(=O)Cn2nnc(-c3cccs3)n2)c1	-0.68	i	32*	i	i	i
C[C@@H](CC#N)CN1CC[C@H](C(C)(C)C)CCC1=O	x	i	5.0*	i	i	i
COc1ccccc1NC(=S)N(C(C)C)C(C)c1ccccn1 (stereo not given)	0.31	i	-8	i	i	i
Cc1ccc(-n2c(=S)[nH]c3sc4c(c3c2=O)CCC4)cc1	x	8*	-2	i	i	i
CCCCOC(=O)c1ccc(NC(=S)NC(=O)c2c(Br)c(C)nn2C)cc1	29*	i	2	i	i	i
Cc1cc(C)n(CC(O)COc2ccc(Cl)cc2Cl)n1 (stereo not given)	x	i	-1	i	i	i
COc1ccc(O)c(C=NCC(C)N=Cc2cc(OC)ccc2O)c1 (stereo not given)	-0.58	i	-3	i	i	i
CC(C)n1cnnc1SCC(=O)Nc1cccnc1Cl	x	x	x	x	i	x
Cc1nn(C(C)(C)C)c(OC(=O)c2ccc3c(c2)OCO3)c1S(=O)(=O)c1ccccc1	-0.085	i	-9	i	-10*	i
O=C(O)Cc1ccc(O)c(O)c1	-0.74	i	-4	i	i	i
CCn1c(NC(=S)Nc2ccccc2)nc2ccccc21	13*	i	-13	i	i	i
Cc1nc(-c2ccc(F)cc2)c(CC(=O)N2CCN(S(=O)(=O)c3cccc([N+](=O)[O-])c3)CC2)s1	x	x	x	x	i	x
CC(=O)C1=C(c2ccccc2)OC(N)=C(C#N)C1c1ccccc1C (stereo not given)	-0.8	i	-8	i	i	i
O=C(COc1ccccc1F)Nc1ccc(S(=O)(=O)NCc2ccco2)cc1	0.01	8*	-10	i	i	i
Cc1ccc(N2CC(C(=O)OCc3ccccc3)CC2=O)cc1 (stereo not given)	-4.3*	i	-5	i	i	i
C/C(=N\Nc1nc2c(s1)CCCC2)c1ccc(Cl)cc1	x	i	-6	i	i	6*
SMILES	Cl transport mod	KCNQ1 pot	hERG rescue	KCNK9 inh	KCNK3 inh	KCNQ1 inh
CC(=O)N1CCN(C(=O)c2cccc(S(=O)(=O)N3CCOCC3)c2)CC1	x	x	x	x	i	x
O=C(NCC1CCCO1)c1nc2c(nnn2Cc2ccc(F)cc2)c(=O)[nH]1 (stereo not given)	-2.2	i	-10	i	i	i
O=C(N/N=C/c1c(O)ccc2ccccc12)Nc1ccccc1	x	i	-9	i	i	6*
CC(NC(=O)c1cccc(Cn2cc([N+](=O)[O-])cn2)c1)c1ccc(C(C)(C)C)cc1 (stereo not given)	0.66	i	-4	-7.6*	i	i
O=C(NC(=S)N1CCCCC1)C12CC3CC(CC(C3)C1)C2	35*	i	-13	i	i	i
O=C(NCc1ccco1)c1sc(=S)n2c1[nH]c(=O)c1ccccc12	x	i	-9	i	i	7*
CC(=O)c1ccc(S(=O)(=O)N(C)CCCC(=O)N2CCN(c3ncccn3)CC2)cc1	x	x	x	x	i	x
CC(SC(C)C(=O)NN=Cc1cccc(F)c1)C(=O)NN=Cc1cccc(F)c1 (stereo not given)	x	x	x	x	i	x
C=CCN(CC=C)S(=O)(=O)c1ccc(NC(=S)NC(=O)c2ccco2)cc1	8.1*	i	-2	i	i	i
O=C(COC(=O)c1ccc(Br)c(S(=O)(=O)N2CCOCC2)c1)NCCc1ccccc1	x	x	x	x	i	x
COc1ccc(-c2c(C)nn3c(NC4CCCC4)cc(C)nc23)cc1OC	x	i	-9	i	i	i
CC(C)(C)OC(=O)N1CCCC(C(=O)Nc2cccc(C(=O)N3CCCCC3)c2)C1 (stereo not given)	x	x	x	x	i	x
COc1ccc(-n2ncc3c2CC(C)(C)CC3NC(=O)c2c(C)cc(=O)oc2C)cc1 (stereo not given)	x	i	-2	i	i	i
CC1CCC(n2c(=S)[nH]c3ccccc3c2=O)CC1 (stereo not given)	30*	56*	18*	i	i	i
CN(C(=O)CCNC(=O)Cn1cnc2ccccc2c1=O)c1ccc(Br)cc1	x	i	-3	i	i	i
CCOC(=O)c1sc(NC(=O)c2ccc(OC(C)=O)cc2)nc1C	-0.21	13*	-5	i	i	i
O=C(N/N=C/c1cc(Cl)cc(Cl)c1O)c1ccncc1	i	i	-12	i	i	7*
CC1(C)N=C(N)NC(Nc2cccc(Br)c2)=N1	0.79	9*	-6	i	i	i
COC(=O)[C@@]1(Cc2ccccc2)[C@H]2C(=O)N(C)C(=O)[C@H]2[C@H]2CN=C(SCC(=O)c3ccccc3)N21	x	x	x	x	i	x
CN(CCOc1ccccc1)C(=O)c1ccc(F)c(S(=O)(=O)N2CCOCC2)c1	x	i	-18	i	i	i
O=C1CCN2C=Nc3cccc4ccc1c2c34	x	i	-48	i	i	25*
O=[N+]([O-])c1cccc(-c2nnc(-c3ccc4c(c3)OCO4)o2)c1	-0.35	i	-7	i	i	i
CSc1ccc(C(=O)C2CCCN(Cc3ccc(N4CCNC4=O)cc3)C2)cc1 (stereo not given)	-0.71	i	-6	i	i	i
